Source: ChEMBL document CHEMBL1129512, “Studies on the mechanism of phosphatidylinositol 3-kinase inhibition by wortmannin and related analogs” (J Med Chem, 1996)

How the values were obtained:
[1] = In vitro inhibitory activity against Phosphatidylinositol 3-Kinase
Method in brief: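 Purified PI 3-kinase from bovine brain was used as the enzyme source. Results are reported as IC50 values.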

Mus musculus [2] = test: In vivo inhibition of tumor growth in C3H Mammary model was evaluated at dose 16 mg/kg peroral administration; assay type: functional; conditions: route oral
Method in brief: (§1)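 Murine tumours were serially passaged as tumour fragments, implanted s.c. by trochar in the axillary region. Daily oral dosing began 1 day after implant, as a suspension in 2.5% emulphor EL-620 in 0.9% NaCl. There were 10 randomized mice per group. Tumours were measured by caliper the day after the last dose, with weight = length × width² × 0.5. Inhibition was 100 × (1 − mean treated/mean control weight). A group was toxic if lethality was >25%.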

Mus musculus [3] = test: In vivo inhibition of tumor growth in C3H Mammary model was evaluated at dose 2.0 mg/kg peroral administration; assay type: functional; conditions: route oral
Method in brief: (§2)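 Murine C3H mammary tumour fragments were implanted subcutaneously by trochar in the axillary region, in groups of 10 randomized mice. Oral dosing started 1 day after implant, daily ×10, as a suspension in 2.5% emulphor EL-620 in 0.9% NaCl (water for one analog). Tumour weight, calculated as length×width²×0.5 from calipers, was measured the day after the last dose. Percent inhibition was calculated versus controls. Groups with >25% lethality were scored toxic.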

Mus musculus [4] = test: In vivo inhibition of tumor growth in C3H Mammary model was evaluated at dose 4.0 mg/kg peroral administration; assay type: functional; conditions: route oral; method in brief: as §2
Mus musculus [5] = test: In vivo inhibition of tumor growth in C3H Mammary model was evaluated at dose 8.0 mg/kg peroral administration; range is 60-79%; assay type: functional; conditions: route oral; method in brief: as §1

| IC50 [1] [nM] | SMILES | further results |
| --- | --- | --- |
| > 500 | C/N=C/C1=C(O)O[C@H](COC)[C@@]2(C)C1=C(O)C(=O)C1=C2[C@H](OC(C)=O)C[C@]2(C)C(=O)CC[C@@H]12 |  |
| 309 | COC[C@H]1OC(=O)c2coc3c2[C@@]1(C)C1=C(C3=O)[C@@H]2C[C@@H](OC(C)=O)C(=O)[C@@]2(C)C[C@H]1OC(C)=O |  |
| > 500 | COC[C@H]1OC(O)=C(C=N)C2=C(O)C(=O)C3=C([C@H](OC(C)=O)C[C@]4(C)C(=O)CC[C@@H]34)[C@]21C |  |
| 52 | CCCCS/C=C1\C(=O)O[C@H](COC)[C@@]2(C)C1=C(O)C(=O)C1=C2[C@H](OC(C)=O)C[C@]2(C)C(=O)CC[C@@H]12 |  |
| 77 | COC[C@H]1OC(=O)c2coc3c2[C@@]1(C)C1=C(C3=O)[C@@H]2C[C@@H](Br)C(=O)[C@@]2(C)C[C@H]1OC(C)=O |  |
| 153 | COC[C@H]1OC(=O)c2coc3c2[C@@]1(C)C1=C(C3=O)[C@@H]2C[C@@H](O)C(=O)[C@@]2(C)C[C@H]1OC(C)=O |  |
| 4600 | COC(=O)c1coc2c(O)c3c(c(C)c12)C=C[C@]1(C)C(=O)CC[C@@H]31 | inhibition in vivo at 16 mg/kg (Mus musculus [2]): < 60% |
| 17 | COC[C@H]1OC(=O)c2coc3c2[C@@]1(C)C1=C(C3=O)[C@@H]2CCC(=O)[C@@]2(C)CC1 | inhibition in vivo at 2 mg/kg (Mus musculus [3]): < 60%; inhibition in vivo at 4 mg/kg (Mus musculus [4]): > 25% |

| SMILES | IC50 [1] [nM] | further results |
| --- | --- | --- |
| COC[C@H]1OC(=O)c2coc3c2[C@@]1(C)C1=CC[C@]2(C)C(=O)CC[C@H]2C1C3=O (some centres undefined) | 54 | inhibition in vivo at 8 mg/kg (Mus musculus [5]): 79%; inhibition in vivo at 16 mg/kg (Mus musculus [2]): > 25% |
